Assay [1] addresses T1, Epidermal growth factor receptor (Homo sapiens, UniProt P00533). In words: Inhibition of recombinant EGFR (unknown origin) using poly-GT peptide as substrate by Transcreener assay.
The target in assay [2] is Epidermal growth factor receptor (Homo sapiens, UniProt P00533, L858R). In words: Inhibition of recombinant EGFR L858R mutant (unknown origin) using poly-GT peptide as substrate after 1 hr by Transcreener assay. Format: protein assay.
The nature of assay [3]: Cytotoxicity against mouse NIH/3T3 cells after 48 hrs by MTT assay. Format: cell-based. The note with it: NIH3T3, 48 h. (In general: Formazan colour is commonly taken as a measure of viable cells.)
The subject of a further assay is NCI-H1975. As to the kind of experiment: Cytotoxicity against human NCI-H1975 cells after 48 hrs by MTT assay. The note with it: NCI-H1975, 48 h. The assay is classed as functional, cell-based.
Assay [4] addresses T2, Hepatocyte growth factor receptor (Homo sapiens, UniProt P08581). As to the kind of experiment: Inhibition of c-MET (unknown origin) phosphorylation by cell-based Western blot analysis. For orientation: In western blotting, separated proteins are transferred to a membrane and probed.
Assay [5] has as its system NCI-H1993. As to the kind of experiment: Cytotoxicity against human NCI-H1993 cells after 48 hrs by MTT assay. The assay is classed as functional, cell-based. The note with it: NCI-H1993, 48 h.
The next assay has as its target Insulin receptor (Homo sapiens, UniProt P06213). In words: Inhibition of recombinant INSR (unknown origin) using fluorescent dye-labelled KKSRGDYMTMQIG peptide peptide as substrate after 1 hr by IMAP assay.
Assay [6] concerns the target T1, Epidermal growth factor receptor. In words: Inhibition of EGFR (unknown origin) phosphorylation by cell-based Western blot analysis.
Assay [7] deals with T2, Hepatocyte growth factor receptor. In words: Inhibition of recombinant c-MET (unknown origin) using poly-AEKY peptide as substrate by ADPGlo assay. To be noted: TDE = time-dependent effect.
The nature of assay [8]: Cytotoxicity against human HCC827 cells after 48 hrs by MTT assay. The assay is classed as functional, cell-based. To be noted: HCC827, 48 h.
Assay [9] addresses T2, Hepatocyte growth factor receptor. In words: Inhibition of recombinant c-MET (unknown origin) using poly-AEKY peptide as substrate after 60 mins by ADPGlo assay. On the technique in general: ADP-Glo turns the ADP formed in a reaction into a luminescent signal.
The test system of a further assay is A549. As to the kind of experiment: Cytotoxicity against human A549 cells after 48 hrs by MTT assay. The assay is classed as functional, cell-based. The note with it: A549, 48 h.
A further assay has as its system DU-145. As to the kind of experiment: Antiinvasive activity in human DU145 cells assessed as inhibition of HGF-induced cell motility preincubated for 1 hr before HGF treatment measured after 24 hrs by cell scattering assay. The assay is classed as functional, cell-based.
Assay [10] concerns NCI-H1993. As to the kind of experiment: Induction of apoptosis in human NCI-H1993 cells at 1 uM after 24 hrs using propidium iodide by flow cytometry. Format: functional, cell-based. In a few lines: (§1)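 Apoptosis read by flow cytometry; means ± SD of at least 3 independent experiments; unpaired 2-tailed Student's t test against DMSO-treated cells, p < 0.05.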
For a further assay, the system named is HCC827. As to the kind of experiment: Induction of apoptosis in human HCC827 cells at 1 uM after 24 hrs using propidium iodide by flow cytometry. The assay is classed as functional, cell-based. In a few lines: as §1

The text below walks through data of ChEMBL document CHEMBL3259680, “Discovery and Biological Evaluation of Novel Dual EGFR/c-Met Inhibitors” (ACS Med Chem Lett, 2014).

What is called IC50 is the point on the concentration scale where inhibition reaches its midpoint.

Calls of active or inactive are those of the source. The rule behind the calls is not given here.

For the compound `COc1cc2c(Oc3ccc(NS(=O)(=O)c4cccc(-c5cnn(C)c5)c4)cc3F)ccnc2cc1OCCCN1CCN(C)CC1`, the concentration for half-maximal inhibition (IC50) in assay [1] was determined as 0.084 µM; in [2], 0.369 µM; in assay [3], 2.48 µM; in the assay on NCI-H1975 it was 6.12 µM; with NCI-H1993 [5] it was 6.24 µM; at Insulin receptor, 7.87 µM. For the same compound, the half-inhibitory concentration (IC50) in assay [8] was 2.83 µM; in [9], 0.564 µM; with A549 it was 8.85 µM. Moreover, the inhibition result in assay [4] is “Active”. Moreover, in [6], the inhibition entry was “inactive”. Also, the inhibition result in assay [7] is “tde”.
As to `COc1cc2c(Oc3ccc(NS(=O)(=O)c4cc(-c5ccsc5)ccc4F)cc3F)ccnc2cc1OCCCN1CCN(C)CC1`, the half-inhibitory concentration (IC50) in [1] came out at 0.572 µM; in assay [2], 0.578 µM; with NCI-H1975 it was 4.1 µM; with NCI-H1993 [5] it was 4 µM; on Insulin receptor, 11.8 µM; in assay [8], 2.82 µM. Besides, the values for the half-maximal inhibitory concentration (IC50) (in assay [9]; in the assay with A549) were 1.66 µM and 4.36 µM, respectively. For the same compound, in [7], the inhibition entry was “tde”.
In the case of `COc1cc2c(Oc3ccc(NS(=O)(=O)c4cccc(-c5ccoc5)c4)cc3F)ccnc2cc1OCCCN1CCN(C)CC1`, the half-maximal inhibitory concentration (IC50) was 0.168 µM in assay [1]; 0.283 µM in [2]; 1.76 µM in assay [3]; 2.96 µM with NCI-H1975; 2.69 µM in the assay with NCI-H1993 [5]; 5.23 µM on Insulin receptor. Besides, the concentration for half-maximal inhibition (IC50) in assay [8] stood at 2.5 µM; in [9], 1.05 µM; in the assay on A549, 3.65 µM. In addition, the inhibition entry in assay [4] is “Active”. For the same compound, in [6], the inhibition result was “inactive”. Besides, the inhibition entry in assay [7] was “tde”.
Turning to `COc1cc2c(Oc3ccc(NS(=O)(=O)c4cccc(-c5ccco5)c4)cc3F)ccnc2cc1OCCCN1CCN(C)CC1`, the concentration for half-maximal inhibition (IC50) is 1.91 µM in assay [1]; 1.9 µM in assay [2]; 3.2 µM in [3]; 1.62 µM in the assay on NCI-H1975; > 10 µM in the assay with NCI-H1993 [5]; > 12.5 µM on Insulin receptor. In addition, the IC50 in assay [8] stood at 3.11 µM; in assay [9], 2.71 µM. For the same compound, in assay [7], the inhibition entry is “tde”.
Regarding `COc1cc2c(Oc3ccc(NS(=O)(=O)c4cccc(-c5ccoc5)c4)cc3F)ccnc2cc1OCCCN1CCOCC1`, the 50% inhibitory concentration (IC50) was 3.86 µM in assay [1]; 2.9 µM in [2]; 8.93 µM in the assay on NCI-H1975; 4.46 µM in the assay on NCI-H1993 [5]; > 12.5 µM at Insulin receptor; 4.17 µM in [8]. The results for the IC50 (in assay [9]; in the assay on A549) were 0.978 µM and 8.21 µM, respectively. Moreover, the inhibition result in assay [7] is “tde”.
As to `COc1cc2c(Oc3ccc(NS(=O)(=O)c4ccc(-c5ccsc5)cc4)cc3F)ccnc2cc1OCCCN1CCN(C)CC1`, the IC50 in assay [1] was 1.2 µM; in assay [2], 1.85 µM; in the assay with NCI-H1975, 7.71 µM; in the assay on NCI-H1993 [5], 5.04 µM; on Insulin receptor it was > 12.5 µM; in [8], 4.61 µM. Further, the IC50 is 2.69 µM in assay [9] and 6.78 µM in the assay with A549. Further, the inhibition entry in [7] is “tde”.
As for `COc1cc2c(Oc3ccc(NS(=O)(=O)c4ccc(-c5cnn(C)c5)cc4)cc3F)ccnc2cc1OCCCN1CCN(C)CC1`, the half-maximal inhibitory concentration (IC50) in [1] was 4.35 µM; in assay [2], 7.54 µM; in the assay with NCI-H1975 it was > 10 µM; in the assay with NCI-H1993 [5] it was 4.33 µM; at Insulin receptor, > 12.5 µM; in assay [8], 5.9 µM. Also, the results for the IC50 (in assay [9]; with A549) were 1.23 µM and > 10 µM, respectively. Moreover, in assay [7], the inhibition result was “tde”.
As for `COc1cc2c(Oc3ccc(NS(=O)(=O)c4cccc(-c5cnn(C)c5)c4)cc3F)ccnc2cc1OCCCN1CCOCC1`, the IC50 was 1.37 µM in assay [1]; 1.97 µM in [2]; 6.91 µM in the assay with NCI-H1975; 5.23 µM with NCI-H1993 [5]; > 12.5 µM on Insulin receptor; 5.01 µM in [8]. The IC50 amounted to 1.72 µM in [9] and 6.44 µM in the assay with A549. Further, in assay [7], the inhibition result was “tde”.
With `COc1cc2c(Oc3ccc(NC(=O)c4c(C)n(C)n(-c5ccccc5)c4=O)cc3F)ccnc2cc1OCCCN1CCOCC1`, the 50% inhibitory concentration (IC50) is > 16 µM in [1]; > 16 µM in assay [2]; 0.074 µM in [3]; 1.46 µM with NCI-H1975; 0.005 µM with NCI-H1993 [5]; 0.17 µM on Insulin receptor. In addition, the IC50 is 2.51 µM in [8], 0.007 µM in [9] and 1.19 µM in the assay on A549. For the same compound, the inhibition entry in assay [4] was “Active”. Further, in assay [6], the inhibition entry was “inactive”.
As for `CCOc1ccn(-c2ccc(F)cc2)c(=O)c1C(=O)Nc1ccc(Oc2ccnc(N)c2Cl)c(F)c1` [BMS-777607], the concentration for half-maximal inhibition (IC50) with DU-145 turned out to be 0.2 µM; in the assay with NCI-H1993 [5] it was 1.11 µM; in assay [9], 0.007 µM.
Consider `C#Cc1cccc(Nc2ncnc3cc(OCCOC)c(OCCOC)cc23)c1`, for which, in the assay on NCI-H1993 [10], the outcome was inactive. Besides, the outcome in the assay on HCC827 was Active.
Turning to `CN(C)C/C=C/C(=O)Nc1cc2c(Nc3ccc(F)c(Cl)c3)ncnc2cc1O[C@H]1CCOC1` [AFATINIB], the 50% inhibitory concentration (IC50) in assay [3] was 3.6 µM; with NCI-H1993 [5] it was > 12.5 µM. Also, the outcome in the assay with NCI-H1993 [10] was inactive. Moreover, the outcome in the assay on HCC827 was Active.
Take `C[C@@H](Oc1cc(-c2cnn(C3CCNCC3)c2)cnc1N)c1c(Cl)ccc(F)c1Cl` [CRIZOTINIB]: the figures for the IC50 (in assay [3]; with NCI-H1993 [5]) were 0.364 µM and 0.061 µM, respectively. Further, the outcome in the assay on NCI-H1993 [10] was inactive.
`COc1cc2c(Oc3ccc(NC(=O)c4c(C)n(C)n(-c5ccccc5)c4=O)cc3F)ccnc2cc1OCCCN1CCN(C)CC1`: the half-maximal inhibitory concentration (IC50) in assay [1] was 7.67 µM; in [2], > 16 µM; in assay [3], 0.066 µM; with NCI-H1975, 1.06 µM; with NCI-H1993 [5] it was 0.002 µM; at Insulin receptor, 0.039 µM. The half-inhibitory concentration (IC50) was determined as 2.58 µM in [8], 0.005 µM in assay [9] and 1.24 µM in the assay with A549. Further, in assay [4], the inhibition result is “Active”. Further, in [6], the inhibition result was “inactive”. Besides, the inhibition entry in [7] is “tde”.
`COc1cc2c(Oc3ccc(NS(=O)(=O)c4cccc(-c5cccs5)c4)cc3F)ccnc2cc1OCCCN1CCN(C)CC1`: the 50% inhibitory concentration (IC50) in assay [1] was 1.05 µM; in assay [2] it was 1.16 µM; in the assay with NCI-H1975, 4.52 µM; in the assay with NCI-H1993 [5], 4.03 µM; at Insulin receptor it was > 12.5 µM; in assay [8], 5.03 µM. In addition, the half-inhibitory concentration (IC50) in [9] was found to be 2.71 µM; with A549, 3.92 µM. Moreover, the inhibition result in [7] is “tde”.
